Our source for the IC50 and CC50 values is ChEMBL document CHEMBL3112419, “Hydroxy fatty acids for the delivery of dideoxynucleosides as anti-HIV agents” (Bioorg Med Chem Lett, 2014).

SMILES strings stand for the structures.

The test system of data set [1] is Human immunodeficiency virus 2. The data set is described as follows: Antiviral activity against HIV-2 ROD infected in thymidine kinase-deficient human CEM cells. In kind it is functional, organism-based. The conditions noted are these: Human immunodeficiency virus 2, ISOLATE ROD, CCRF-CEM. The procedure, abridged:
(§1)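 HIV-2 strain ROD was tested in wild-type CEM (CEM/0) cells and in thymidine kinase-deficient CEM (CEM/TK⁻) cells. Conjugates were tested as diastereomeric mixtures, and parent nucleosides were included as references.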

Data set [2] in a line: Cytotoxicity against human CEM/0 cells. In kind it is cell-based, CCRF-CEM.
Data set [3] concerns Human immunodeficiency virus 2. The data set is described as follows: Antiviral activity against HIV-2 ROD infected in human CEM/0 cells. In kind it is functional, organism-based. The conditions noted are these: Human immunodeficiency virus 2, ISOLATE ROD, CCRF-CEM. The procedure, abridged:
as §1

Data set [4] in a line: Cytotoxicity against human MT4 cells. In kind it is cell-based. The procedure, abridged:
(§2)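 MT-4 cell cultures infected with wild-type HIV-1 or HIV-2, with cytotoxicity assessed in parallel in the same cells. Lipid-nucleotide conjugates were purified as Na⁺ salts and tested as diastereomeric mixtures. Parent dideoxynucleosides were run alongside as references.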

Data set [5] concerns Human immunodeficiency virus 2. The data set is described as follows: Antiviral activity against HIV-2 ROD infected in human MT4 cells. In kind it is functional, organism-based. As to conditions: Human immunodeficiency virus 2, ISOLATE ROD. The procedure, abridged: as §2
In data set [6] the test system is Human immunodeficiency virus 1. The data set is described as follows: Antiviral activity against HIV-1 3B infected in human MT4 cells. In kind it is functional, organism-based. As to conditions: Human immunodeficiency virus 1, 3B. The procedure, abridged: as §2

On to `CCCCCCCCCCCCCCCCC(OP(=O)(O)OC[C@@H]1C=C[C@H](n2cnc3c(N)ncnc32)O1)C(=O)O` (some centres not stated), for which the concentration for half-maximal inhibition (IC50) in data set [1] is above 39.1 µM; in data set [3] it was 25.3 µM; in data set [5], 0.11 µM; in data set [6], 0.19 µM. The CC50 in data set [2] was determined as 81.3 µM; in data set [4], 97.8 µM.
Regarding `Nc1ccn([C@H]2CC[C@@H](CO)O2)c(=O)n1` [ZALCITABINE], the IC50 in data set [1] was determined as 1.9 µM; in data set [3], 0.5 µM; in data set [5] it was 1.9 µM; in data set [6], 1 µM. The CC50 worked out at 179 µM in data set [2] and 325 µM in data set [4].
Regarding `CCCCCCCCCCCCCCCCC(OP(=O)(O)OC[C@@H]1CC[C@H](n2ccc(N)nc2=O)O1)C(=O)O` (some centres not stated), the IC50 in data set [1] is above 40.5 µM; in data set [3], 7.5 µM; in data set [5], 5.7 µM; in data set [6], 9.7 µM. For the same compound, the CC50 was 91.1 µM in data set [2] and 94.1 µM in data set [4].
Turning to `Cc1cn([C@H]2C[C@H](N=[N+]=[N-])[C@@H](CO)O2)c(=O)[nH]c1=O` [ZIDOVUDINE], the IC50 in data set [1] is above 14.9 µM; in data set [3], 0.04 µM; in data set [5] it was 0.007 µM. Also, the results for the CC50 in data set [2] and in data set [4] were above 468 µM and above 93.5 µM, respectively.
Consider `CCCCCCCCCCCCCCCC(CC(=O)O)OP(=O)(O)OC[C@@H]1C=C[C@H](n2cc(C)c(=O)[nH]c2=O)O1` (some centres not stated), for which the 50% inhibitory concentration (IC50) in data set [1] is above 39.6 µM; in data set [3], above 198 µM; in data set [5], 16.2 µM; in data set [6] it was 10.9 µM. Further, the CC50 in data set [2] and in data set [4] was above 198 µM in each case.
For the compound `CCCCCCCCCCCCCCCCC(OP(=O)(O)OC[C@@H]1C=C[C@H](n2cc(C)c(=O)[nH]c2=O)O1)C(=O)O` (some centres not stated), the IC50 in data set [1] was above 39.6 µM; in data set [3], above 39.6 µM; in data set [5], 0.4 µM; in data set [6] it was 0.4 µM. Besides, the CC50 is 92.6 µM in data set [2] and 64.7 µM in data set [4].
`Cc1cn([C@H]2C=C[C@@H](CO)O2)c(=O)[nH]c1=O` [STAVUDINE]: the IC50 in data set [1] was at least 120 µM; in data set [3], 8.8 µM; in data set [5], 0.4 µM; in data set [6] it was 0.26 µM. The cytotoxic concentration (CC50) is above 268 µM in data set [2] and 327 µM in data set [4].
For `Nc1ncnc2c1ncn2[C@H]1C=C[C@@H](CO)O1`, the half-inhibitory concentration (IC50) is at least 81.9 µM in data set [1], at least 36.6 µM in data set [3], above 278 µM in data set [5] and above 278 µM in data set [6]. In addition, the CC50 was determined as 360 µM in data set [2] and 278 µM in data set [4].

A word on the IC50: it is the midpoint of a concentration-inhibition curve. Read a low IC50 as greater potency in that assay. The CC50 is the concentration that lowers cell viability or growth by half.
